Experimental data taken from ChEMBL document CHEMBL1142672 (J Med Chem, 2005).
Calls of active or inactive are those of the source. The calls are words filed in the database; no cut-off is given here.

Legend:
[1] = target: cGMP-specific 3',5'-cyclic phosphodiesterase (Homo sapiens) (UniProt O76074); assay: Inhibition of [3H]cGMP binding to human Phosphodiesterase 5 at 30 uM; Inactive
[2] = target: T1, 3',5'-cyclic-AMP phosphodiesterase 4D (Homo sapiens, UniProt Q08499); assay: Inhibition of [3H]cAMP binding to recombinant human Phosphodiesterase 4D5 (PDE4D5) in baculovirus expression system
[3] = target: T1, 3',5'-cyclic-AMP phosphodiesterase 4D; assay: Inhibition of [3H]cAMP binding to recombinant human Phosphodiesterase 4D3 (PDE4D3) in baculovirus expression system
[4] = target: 3',5'-cyclic-AMP phosphodiesterase 4A (Homo sapiens, UniProt P27815); assay: Inhibition of [3H]cAMP binding to recombinant human Phosphodiesterase 4AL (PDE4AL) in baculovirus expression system
[5] = target: T1, 3',5'-cyclic-AMP phosphodiesterase 4D; assay: Inhibition of [3H]cAMP binding to recombinant human Phosphodiesterase 4DE (PDE4DE) in baculovirus expression system
[6] = target: 3',5'-cyclic-AMP phosphodiesterase 4B (Homo sapiens, UniProt Q07343); assay: Inhibition of [3H]cAMP binding to recombinant human Phosphodiesterase 4BL (PDE4BL) in baculovirus expression system
[7] = target: Phosphodiesterase 3 (Homo sapiens) (UniProt Q14432+Q13370); assay: Inhibition of [3H]cAMP binding to human phosphodiesterase 3 at 30 uM; Inactive; type: protein assay
Method in brief: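 Enzyme isolated from freshly collected human platelets. [3H]cAMP SPA kit assay, substrate at 200 nM (near Km under assay conditions). Compounds tested at 30 µM.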

[8] = target: Phosphodiesterase 4 (Homo sapiens, UniProt P27815+Q08499+Q07343+Q08493); assay: Inhibition of [3H]cAMP binding to human lung Phosphodiesterase 4; type: protein assay

3',5'-cyclic-AMP phosphodiesterase 4A, sequence (P27815 whole entry): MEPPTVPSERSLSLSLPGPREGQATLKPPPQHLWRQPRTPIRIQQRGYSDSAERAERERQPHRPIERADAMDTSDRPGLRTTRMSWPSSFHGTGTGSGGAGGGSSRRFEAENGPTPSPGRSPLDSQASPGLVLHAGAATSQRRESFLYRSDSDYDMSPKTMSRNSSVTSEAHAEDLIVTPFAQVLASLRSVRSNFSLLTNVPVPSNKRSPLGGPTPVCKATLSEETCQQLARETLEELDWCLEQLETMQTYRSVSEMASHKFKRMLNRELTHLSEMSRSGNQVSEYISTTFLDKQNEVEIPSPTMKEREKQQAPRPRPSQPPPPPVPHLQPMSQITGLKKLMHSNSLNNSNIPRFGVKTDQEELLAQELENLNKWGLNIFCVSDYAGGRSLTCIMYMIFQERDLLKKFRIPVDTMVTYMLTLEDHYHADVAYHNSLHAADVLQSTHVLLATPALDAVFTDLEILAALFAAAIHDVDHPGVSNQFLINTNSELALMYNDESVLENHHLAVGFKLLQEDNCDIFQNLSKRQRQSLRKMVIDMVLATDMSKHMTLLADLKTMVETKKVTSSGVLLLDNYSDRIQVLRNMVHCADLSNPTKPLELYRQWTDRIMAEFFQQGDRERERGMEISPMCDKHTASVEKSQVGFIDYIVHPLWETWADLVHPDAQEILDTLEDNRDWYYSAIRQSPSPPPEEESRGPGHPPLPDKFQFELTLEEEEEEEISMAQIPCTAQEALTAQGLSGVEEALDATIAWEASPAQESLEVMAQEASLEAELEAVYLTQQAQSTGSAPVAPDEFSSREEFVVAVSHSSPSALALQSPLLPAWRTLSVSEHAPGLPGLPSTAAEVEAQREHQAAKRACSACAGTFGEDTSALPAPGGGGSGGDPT
3',5'-cyclic-AMP phosphodiesterase 4B, sequence (Q07343 whole entry): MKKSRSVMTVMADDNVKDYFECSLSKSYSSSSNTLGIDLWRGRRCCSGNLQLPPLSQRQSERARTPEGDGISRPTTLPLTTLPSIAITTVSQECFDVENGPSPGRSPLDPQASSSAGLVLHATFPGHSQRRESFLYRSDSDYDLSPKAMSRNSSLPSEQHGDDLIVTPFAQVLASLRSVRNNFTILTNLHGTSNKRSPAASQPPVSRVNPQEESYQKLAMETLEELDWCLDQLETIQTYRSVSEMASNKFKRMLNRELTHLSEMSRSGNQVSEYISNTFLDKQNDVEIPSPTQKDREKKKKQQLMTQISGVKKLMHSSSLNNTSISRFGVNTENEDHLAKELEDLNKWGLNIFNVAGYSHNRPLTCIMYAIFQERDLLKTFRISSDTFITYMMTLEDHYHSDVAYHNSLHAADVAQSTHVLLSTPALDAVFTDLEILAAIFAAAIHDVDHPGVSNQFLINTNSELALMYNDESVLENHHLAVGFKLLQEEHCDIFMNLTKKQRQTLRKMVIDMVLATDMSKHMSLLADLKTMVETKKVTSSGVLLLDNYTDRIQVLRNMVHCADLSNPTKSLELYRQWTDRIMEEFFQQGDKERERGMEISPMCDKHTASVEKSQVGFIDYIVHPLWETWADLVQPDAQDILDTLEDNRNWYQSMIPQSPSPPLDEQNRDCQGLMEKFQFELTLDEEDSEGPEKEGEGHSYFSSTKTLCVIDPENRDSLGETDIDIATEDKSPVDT
T1 sequence (Q08499 whole entry): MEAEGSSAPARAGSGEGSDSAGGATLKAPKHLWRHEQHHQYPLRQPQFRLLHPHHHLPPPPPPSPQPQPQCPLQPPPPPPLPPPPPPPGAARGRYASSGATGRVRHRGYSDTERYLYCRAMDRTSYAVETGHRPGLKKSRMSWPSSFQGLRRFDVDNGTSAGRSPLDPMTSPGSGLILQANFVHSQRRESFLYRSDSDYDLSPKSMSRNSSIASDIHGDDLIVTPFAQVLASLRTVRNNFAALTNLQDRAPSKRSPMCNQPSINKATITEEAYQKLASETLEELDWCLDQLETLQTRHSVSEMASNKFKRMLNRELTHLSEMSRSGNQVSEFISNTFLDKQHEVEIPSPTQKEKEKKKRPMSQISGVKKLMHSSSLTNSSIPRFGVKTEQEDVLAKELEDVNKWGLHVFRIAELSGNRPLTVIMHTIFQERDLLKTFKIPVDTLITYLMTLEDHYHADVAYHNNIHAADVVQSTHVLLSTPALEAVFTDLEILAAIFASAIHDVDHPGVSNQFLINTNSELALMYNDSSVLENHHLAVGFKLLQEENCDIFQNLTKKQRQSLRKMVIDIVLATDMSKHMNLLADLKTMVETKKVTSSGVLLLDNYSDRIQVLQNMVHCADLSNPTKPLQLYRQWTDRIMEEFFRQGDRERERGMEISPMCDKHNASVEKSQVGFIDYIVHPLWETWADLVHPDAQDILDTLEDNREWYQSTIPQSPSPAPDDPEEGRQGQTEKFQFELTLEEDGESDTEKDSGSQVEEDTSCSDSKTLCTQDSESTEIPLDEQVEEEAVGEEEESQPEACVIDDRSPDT

Effect [1]	Ki [2]	Ki [3]	Ki [4]	Ki [5]	Ki [6]	Effect [7]	Ki [8]	SMILES
inactive	322 nM	493 nM	5200 nM	5050 nM	430 nM	inactive	1470 nM	COc1cccc(OC[C@H](C)c2nc3c(N)ncn(Cc4ccc(OC)c(OC5CCCC5)c4)c-3n2)c1
inactive	141 nM	172 nM	3900 nM	2890 nM	270 nM	inactive	436 nM	CCNc1ncn(Cc2ccc(OC)c(OC3CCCC3)c2)c2nc(C(C)C)nc1-2
–	> 50000 nM	> 50000 nM	> 50000 nM	> 50000 nM	> 50000 nM	–	–	CC1CC(=O)NN=C1c1ccc(-n2ccnc2)cc1 (stereo not given) [CI-930]
inactive	> 50000 nM	4300 nM	> 50000 nM	> 50000 nM	> 50000 nM	inactive	5230 nM	COc1ccc(Cn2cnc(N)c3nc(C(C)(C)COc4ccc(C(=O)O)cc4)nc2-3)cc1OC1CCCC1
inactive	5.5 nM	3 nM	103 nM	246 nM	5.2 nM	inactive	9.3 nM	COC(=O)c1ccc(OCC(C)(C)c2nc3c(N)ncn(Cc4ccc(OC)c(OC5CCCC5)c4)c-3n2)cc1
inactive	4.9 nM	8 nM	155 nM	312 nM	7.6 nM	inactive	25 nM	COc1ccc(Cn2cnc(N)c3nc(C(C)(C)COc4ccc(C(N)=O)cc4)nc2-3)cc1OC1CCCC1
